# Bioassay records deposited in PubChem by Sanford-Burnham Center for Chemical Genomics.
# LMPTP inh: LMPTP (human) inhibition. inhibition, % at 20 µM. hit rate 0.22% among 360,000. P24666. AID 651560. recombinant LMPTP-A, OMFP fluorogenic substrate, fluorescence intensity;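 active means compounds that cut the enzyme signal by at least half of the control window in the single-dose screen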
# Target sequence (P24666 whole entry, looked up): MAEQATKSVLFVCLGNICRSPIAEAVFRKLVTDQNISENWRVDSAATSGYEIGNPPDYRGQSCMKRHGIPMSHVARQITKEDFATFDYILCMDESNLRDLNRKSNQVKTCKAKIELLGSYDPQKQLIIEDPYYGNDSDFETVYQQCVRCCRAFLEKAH
#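 Assay system: LMPTP-A phosphatase enzyme | Input: 0.625 nM enzyme | Also added: Fluorogenic phosphatase substrate OMFP at 400 µM final | Compound dosing: One test concentration per compound, 20 µM, with 3% DMSO overall | Schedule: 50 min enzyme reaction at room temperature, protected from light | Signal: Fluorescence intensity | Benchmarks: no-enzyme and uninhibited controls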
# SUMO1-SIM PPI: SUMO1-SIM interaction modulation. P63165. SUMO1 binding to a labelled peptide, TR-FRET, 1 h. inhibition, % at 20 µM. hit rate 0.33% among 360,000; in the data active means inhibition above about 37%
# Target sequence (P63165 whole entry, looked up): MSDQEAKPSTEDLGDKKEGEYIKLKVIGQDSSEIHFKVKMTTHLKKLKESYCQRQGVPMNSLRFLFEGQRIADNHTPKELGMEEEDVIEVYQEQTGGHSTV
# FAS-TE inh: blocks the thioesterase domain of human fatty acid synthase; recombinant FAS-TE, OMFH fluorogenic substrate, fluorescence endpoint; hit rate 0.67% among 360,000; P49327; inhibition, % at 15 µM;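 active means compounds whose normalised, plate-corrected inhibition of enzyme fluorescence in the single-dose primary screen is 50% or more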
# Scp-1 inhibitor: blocks human Scp-1 phosphatase activity. Q9GZU7. Recombinant Scp1, phosphopeptide, malachite green phosphate absorbance. inhibition, % at 20 µM. hit rate 0.88% among 340,000;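 active means inhibition above about 50% at 20 µM, limit read from the data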
# Target sequence (Q9GZU7 76-261 limits assumed): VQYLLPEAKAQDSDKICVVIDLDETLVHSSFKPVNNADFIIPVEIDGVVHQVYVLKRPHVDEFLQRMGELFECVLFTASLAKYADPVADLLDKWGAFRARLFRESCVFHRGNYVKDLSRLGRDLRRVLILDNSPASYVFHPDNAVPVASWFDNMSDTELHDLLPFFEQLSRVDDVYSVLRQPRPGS
#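 Times: enzyme reaction 45 min at room temperature, colour 5 min, stabilisation 30 min. Material: SCP-1 catalytic fragment, aa 76-261. Medium: Acidic Tris acetate buffer with magnesium and detergent. Signal: colorimetric free-phosphate detection, absorbance 630 nm. Read-out basis: % inhibition of SCP-1 phosphate liberation. Reagent: Phosphorylated 17-residue peptide substrate.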
# STEP block: STEP (human) phosphatase inhibition; inhibition, % at 20 µM; recombinant STEP, OMFP fluorogenic substrate, fluorescence; hit rate 0.25% among 360,000;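 active means inhibition at 20 µM, scaled per plate between control wells, above about 37%, limit read from the data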
#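 material = STEP tyrosine phosphatase | reagent = fluorogenic phosphatase substrate OMFP at 25 µM final | doses = single compound dose of 20 µM, 1% DMSO final | schedule = 20 min reaction, room temperature, in the dark | measured by = fluorescence, 480/540 nm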
# Scp1 confirm: Scp-1 (human) inhibition, single-dose confirmed; hit rate 61% among 2,500; shares compounds with Scp-1 inhibitor; recombinant SCP-1 catalytic domain, phosphate release, malachite green absorbance; inhibition, % at 20 µM
# Scp-1 MG ctr: counter-screen for Scp-1 inhibitors: colorimetric interference | shares compounds with Scp-1 inhibitor | Colorimetric interference counterscreen, malachite green absorbance 630 nm | apparent inhibition (interference), % at 20 µM | 2,500 tested, under 10 active;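 further: compounds added after enzyme reaction finished so only phosphate colour detection is probed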
# Scp-1 Tm shift: validation of human Scp-1 inhibitors by thermal shift binding. shares compounds with Scp-1 inhibitor. Recombinant SCP1, Sypro Orange thermal shift Tm. thermal shift relative to vanadate control, % at 40 µM. hit rate 25% among 1,500. AID 540329;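 active means substances whose mean melting-temperature shift, as a percentage of the reference inhibitor's shift, reaches about 5.3%, limit read from the data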
# Numbers stand for hits; n = inactive; x = not tested or not shown. Sampled rows, rich in hits. Any-hit rate of the full collection: about 1.9%.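 How the source made its calls, unless noted: active means inhibition of at least 30% at 20 µM; inactive means the rest.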
SMILES,LMPTP inh,SUMO1-SIM PPI,FAS-TE inh,Scp-1 inhibitor,STEP block,Scp1 confirm,Scp-1 MG ctr,Scp-1 Tm shift
CC(C)c1onc(C(=O)N2CCN(c3ccccc3)CC2)c1[N+](=O)[O-],n,n,n,n,n,x,x,x
O=C(CSc1nnc(SCc2ccccc2)s1)N/N=C/C=C/c1ccccc1[N+](=O)[O-],n,n,n,n,n,x,x,x
Cc1ccc(S(=O)(=O)NC(C)CCc2ccccc2)cc1C(N)=O (configuration not stated),n,n,n,n,n,n,n,x
COc1ccc(-c2nonc2NC(=O)c2ccco2)cc1OC,n,n,n,58,n,n,n,x
O=C(COc1ccc([N+](=O)[O-])cc1)Nc1ccc(C(=O)Nc2ccccc2C(=O)O)cc1,n,n,n,65,n,77,n,7.5
Cc1ccc(C(=O)O)cc1NC(=O)c1ccc2c(c1)C(=O)N(c1ccc([N+](=O)[O-])cc1)C2=O,n,n,n,67,n,62,n,n
O=C(CSc1nnc(Nc2ccccc2)s1)NCc1ccco1,n,n,n,n,n,x,x,x
Cc1cccc(-c2oc3ccc(-c4ccc5c(c4)OCO5)cc3c2C(=O)OCc2ccc(O)cc2)c1,n,n,n,n,n,x,x,x
CC(=O)Nc1ccc(S(=O)(=O)N2CCC(C(=O)N[C@@H](C)C(=O)NC3CCCC3)CC2)cc1,n,n,n,n,n,x,x,x
O=C(CCc1nc2ccccc2c(=O)[nH]1)NNC(=O)c1cccc(Cl)c1,n,n,n,62,n,n,n,x
O=C(N/N=C/C=C/c1ccco1)C(O)c1ccccc1 (configuration not stated),n,n,n,62,n,53,n,n
CS(=O)(=O)c1ccc2sc(NC(=O)c3cc4ccccc4o3)nc2c1,n,n,n,69,n,n,n,x
Cc1ccc(NC(=O)c2ccc3nc[nH]c3c2)nc1,n,n,n,57,n,44,n,n
Brc1ccc(-c2nn3c(-c4ccco4)nnc3s2)o1,n,n,n,52,n,n,n,x
CN(CC(=O)Nc1ccc(Cl)c(C(F)(F)F)c1)C(=O)C1CC(=O)N(C2CCCC2)C1 (configuration not stated),n,n,n,n,n,x,x,x
O=c1cc[nH]c2c(Cl)cccc12,n,n,n,n,n,x,x,x
CCOCCCNC(=O)Cn1cc2c(n1)CCCC2,n,n,n,75,n,n,n,x
O=C(CSc1ncccc1-c1nc2ccccc2[nH]1)NCc1ccco1,n,n,n,56,n,66,n,6.5
COCCC(=O)N1CCC(Oc2ccc(C(=O)NCCn3cccn3)cc2)CC1,n,n,n,n,n,x,x,x
C=C(C)C(=O)Nc1cccc(C2=NOC3(C2)C[C@H](C(N)=O)N(C(=O)/C=C/C)C3)c1 (some centres not stated),n,60,n,66,n,57,n,n
N[C@@H](C(=O)N[C@@H]1C(=O)N2C(C(=O)O)=C(Cl)CS[C@H]12)c1ccccc1,n,n,n,57,n,60,n,7.4
CC[C@H](C)NC(=O)c1ccc(Cn2c(=S)[nH]c3c([nH]c4ccc(OC)cc43)c2=O)cc1,n,n,n,57,n,43,n,n
O=C(CSc1nnc2ccccn12)NC(=O)c1ccccc1Cl,n,n,n,66,n,51,n,n
Nc1nc(=O)n(C2CC(O)C(CO)O2)cc1F (configuration not stated),n,n,n,n,n,n,n,x
Cn1c(SCC(=O)c2ccc(O)c(O)c2)nnc1-c1cccs1,n,n,n,67,n,50,n,n
SMILES,LMPTP inh,SUMO1-SIM PPI,FAS-TE inh,Scp-1 inhibitor,STEP block,Scp1 confirm,Scp-1 MG ctr,Scp-1 Tm shift
COc1cc(/C=C/c2[nH]c(=O)[nH]c(=O)c2[N+](=O)[O-])ccc1OCCC(C)C,n,n,n,63,n,71,n,n
O=C(Oc1coc(CSc2ncccn2)cc1=O)c1ccccc1[N+](=O)[O-],n,n,n,n,n,x,x,x
COc1ccc2[nH]c(=O)c(-c3noc(-c4ccccc4)n3)cc2c1,n,65,n,82,n,60,n,n
O=C(CSc1nccc(=O)[nH]1)NCc1ccco1,n,n,n,93,n,69,n,n
Cc1ccc(-c2nc(NC(=O)CSc3nnc4scc(-c5ccccc5)n34)ns2)cc1,n,n,n,64,n,65,n,n
O=c1[nH]c2cc3ccccc3cc2nc1-c1nnnn1C1CCCC1,n,n,n,x,x,x,x,x
CC(=O)N1CCN(c2cc(-c3ccccc3)nc3cc(-c4cccc(Cl)c4)nn23)CC1,n,n,n,x,n,x,x,x
N#Cc1c(SCC(=O)Nc2cccc(C(F)(F)F)c2)sc2c(O)cc(=O)[nH]c12,n,n,n,54,n,34,n,8.1
Cc1nc(SCC(=O)O)c(C#N)c2c1CCCC2,n,n,n,96,n,70,n,n
O=C(O)/C(=C\c1cccc(F)c1)c1ccc(S(=O)(=O)N2CCCC2)s1,n,n,n,n,n,x,x,x
C[C@H]1CN([C@@H](C)CO)C(=O)Cc2cc(NS(=O)(=O)c3cn(C)cn3)ccc2O[C@@H]1CN(C)C(=O)Nc1ccc(F)cc1,n,n,n,73,n,37,n,n
COCCN(C(=O)c1cc(-c2ccco2)nc2ccccc12)c1c(N)n(Cc2ccccc2)c(=O)[nH]c1=O,n,n,n,64,n,58,n,n
CC(C(=O)Nc1cc([N+](=O)[O-])ccc1Cl)N1CCN(c2ccc(O)cc2)CC1 (configuration not stated),n,n,n,57,n,n,n,x
CCOC(=O)c1ccc(NC(=O)[C@@H]2CCC(=O)N2C2OC(=O)c3c2ccc(OC)c3OC)cc1 (some centres not stated),n,n,n,x,n,x,x,x
O=C(CC[C@H]1O[C@@H](n2ccc(=O)[nH]c2=O)[C@H](O)[C@@H]1O)N[C@H](Cc1ccccc1)C(=O)NCc1cccs1,n,n,n,x,n,x,x,x
CCOC(=O)c1cc2c(=O)n3cccc(C)c3nc2n(Cc2ccco2)c1=NC(=O)c1cccnc1,n,n,n,52,n,44,n,6.9
COc1ccc(CCN2CC(C(=O)OC(C)C(=O)Nc3cccc(Cl)c3)CC2=O)cc1OC (configuration not stated),n,n,n,n,n,n,n,x
CN(C)c1ccc(CNS(=O)(=O)c2csc(C(N)=O)c2)cc1,n,n,n,n,n,n,n,x
CCc1ccc(NC(=O)c2ccccc2SC)cc1,n,n,n,n,n,x,x,x
